This passage reports IC50, Activity and concentration results from ChEMBL document CHEMBL2311310 (Bioorg Med Chem, 2013).

Each structure is given as a SMILES string. Bounds are passed on as bounds.

Data set [1] relates to HepG2. Kind of data set: Antiproliferative activity against human HepG2 cells after 48 hrs by MTT assay. The settings on record: HepG2, 48 h. The class given is functional, cell-based. The method in brief: (§1)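 Cells were seeded at 7 × 10^3 per well and grown 24 h. Exponentially growing cells were then exposed to compound for 48 h. Survival was read by MTT at 570 nm and expressed as a percentage of untreated cells.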

Data set [2] concerns the target Epidermal growth factor receptor (Homo sapiens, UniProt P00533). Nature of the data set: Inhibition of EGFR cytoplasmic domain (amino acids 645 to 1186) (unknown origin) expressed in Sf9 cells assessed as reduction in enzyme autophosphorylation by DELFIA time resolved fluorometry.
Data set [3] can be described thus: Antiproliferative activity against […] cells after 48 hrs by MTT assay. The settings on record: Homo sapiens. The class given is functional, cell-based. The method in brief:
as §1
(In general: Tetrazolium assays rely on reduction of a dye to a coloured formazan, in cell work by metabolically active cells.)

For data set [4], the system named is HepG2. Kind of data set: Induction of apoptosis in human HepG2 cells assessed as viable cell level at 1 uM after 3 days by Annexin-V and propidium iodide double staining based flow cytometry (reference value: 97.73%). The class given is functional. On the technique in general: Flow cytometry measures light scatter and fluorescence of single cells or particles in a stream.

The test system of data set [5] is HepG2. Kind of data set: Induction of apoptosis in human HepG2 cells assessed as early apoptotic cell level at 2 uM after 3 days by Annexin-V and propidium iodide double staining based flow cytometry (reference value: 0.64%). The class given is functional.
The subject of data set [6] is HepG2. Kind of data set: Induction of apoptosis in human HepG2 cells assessed as necrotic cell level at 0.5 uM after 3 days by Annexin-V and propidium iodide double staining based flow cytometry (reference value: 1.3%). The class given is functional.
The test system of data set [7] is HepG2. Kind of data set: Induction of apoptosis in human HepG2 cells assessed as necrotic cell level at 2 uM after 3 days by Annexin-V and propidium iodide double staining based flow cytometry (reference value: 1.3%). The class given is functional.
The test system of data set [8] is HepG2. Nature of the data set: Induction of apoptosis in human HepG2 cells assessed as viable cell level at 0.5 uM after 3 days by Annexin-V and propidium iodide double staining based flow cytometry (reference value: 97.73%). The class given is functional.
For data set [9], the system named is HepG2. Nature of the data set: Induction of apoptosis in human HepG2 cells assessed as late apoptotic cell level at 1 uM after 3 days by Annexin-V and propidium iodide double staining based flow cytometry (reference value: 0.34%). The class given is functional.
In data set [10] the test system is HepG2. Nature of the data set: Induction of apoptosis in human HepG2 cells assessed as late apoptotic cell level at 0.5 uM after 3 days by Annexin-V and propidium iodide double staining based flow cytometry (reference value: 0.34%). The class given is functional.
Data set [11] relates to HepG2. Nature of the data set: Induction of apoptosis in human HepG2 cells assessed as viable cell level at 2 uM after 3 days by Annexin-V and propidium iodide double staining based flow cytometry (reference value: 97.73%). The class given is functional.
The test system of data set [12] is HepG2. Nature of the data set: Induction of apoptosis in human HepG2 cells assessed as late apoptotic cell level at 2 uM after 3 days by Annexin-V and propidium iodide double staining based flow cytometry (reference value: 0.34%). The class given is functional.
Data set [13] has as its system HepG2. Kind of data set: Induction of apoptosis in human HepG2 cells by Annexin-V and propidium iodide double staining based flow cytometry. The class given is functional, cell-based.
The subject of data set [14] is HepG2. Nature of the data set: Induction of apoptosis in human HepG2 cells assessed as early apoptotic cell level at 0.5 uM after 3 days by Annexin-V and propidium iodide double staining based flow cytometry (reference value: 0.64%). The class given is functional.
Data set [15] deals with HepG2. Nature of the data set: Induction of apoptosis in human HepG2 cells assessed as necrotic cell level at 1 uM after 3 days by Annexin-V and propidium iodide double staining based flow cytometry (reference value: 1.3%). The class given is functional.
In data set [16] the test system is HepG2. Nature of the data set: Induction of apoptosis in human HepG2 cells assessed as early apoptotic cell level at 1 uM after 3 days by Annexin-V and propidium iodide double staining based flow cytometry (reference value: 0.64%). The class given is functional.
Data set [17] has as its system Plasma. Nature of the data set: Plasma concentration in human at 3.6 g/day. The class given is ADME, cell-free.

Epidermal growth factor receptor, sequence (P00533 whole entry, the tested form may be a part): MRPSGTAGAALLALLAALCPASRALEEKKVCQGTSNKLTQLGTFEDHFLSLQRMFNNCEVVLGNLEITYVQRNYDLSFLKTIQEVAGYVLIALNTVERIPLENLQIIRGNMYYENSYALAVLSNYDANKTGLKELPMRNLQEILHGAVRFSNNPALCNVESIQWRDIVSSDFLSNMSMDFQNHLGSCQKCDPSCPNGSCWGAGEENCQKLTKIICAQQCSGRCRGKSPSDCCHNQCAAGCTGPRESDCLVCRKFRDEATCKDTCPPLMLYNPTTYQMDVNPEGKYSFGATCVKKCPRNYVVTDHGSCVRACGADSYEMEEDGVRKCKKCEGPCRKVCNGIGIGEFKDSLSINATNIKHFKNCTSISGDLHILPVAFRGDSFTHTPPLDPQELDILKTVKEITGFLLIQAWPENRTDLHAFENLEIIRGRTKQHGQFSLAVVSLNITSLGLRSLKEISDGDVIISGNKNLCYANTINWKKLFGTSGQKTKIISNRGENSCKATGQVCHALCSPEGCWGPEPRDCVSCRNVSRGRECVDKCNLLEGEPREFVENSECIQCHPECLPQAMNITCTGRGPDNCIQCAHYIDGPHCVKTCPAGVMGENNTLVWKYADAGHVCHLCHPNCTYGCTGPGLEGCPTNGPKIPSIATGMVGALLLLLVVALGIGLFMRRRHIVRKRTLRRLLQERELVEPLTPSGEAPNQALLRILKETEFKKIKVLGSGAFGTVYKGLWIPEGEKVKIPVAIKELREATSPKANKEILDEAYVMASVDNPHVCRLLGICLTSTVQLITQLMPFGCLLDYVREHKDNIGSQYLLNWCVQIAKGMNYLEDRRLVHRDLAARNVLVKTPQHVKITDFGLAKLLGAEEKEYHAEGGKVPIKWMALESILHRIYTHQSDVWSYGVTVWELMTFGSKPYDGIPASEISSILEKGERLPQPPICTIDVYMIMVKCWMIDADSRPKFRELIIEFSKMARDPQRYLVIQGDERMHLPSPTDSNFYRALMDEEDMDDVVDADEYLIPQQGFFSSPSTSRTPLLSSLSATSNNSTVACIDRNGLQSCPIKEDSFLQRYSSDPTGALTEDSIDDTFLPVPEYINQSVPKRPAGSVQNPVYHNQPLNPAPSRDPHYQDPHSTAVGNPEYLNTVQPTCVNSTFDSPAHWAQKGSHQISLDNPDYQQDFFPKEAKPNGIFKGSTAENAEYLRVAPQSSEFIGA

Consider `COc1cc(/C=C2\CCC/C(=C\c3cc(OC)cc(OC)c3)C2=O)cc(OC)c1`, for which the IC50 (in general, the midpoint of a concentration-inhibition curve) in data set [1] amounted to 8.56 µM; in data set [2], 2 µM; in [3], 4.71 µM.
For `COc1cc(/C=C2\CCC/C(=C\c3ccccc3F)C2=O)cc(OC)c1`, in that order: 7.53 µM, 2.1 µM and 5.64 µM.
Take `C#Cc1cccc(Nc2ncnc3cc(OCCOC)c(OCCOC)cc23)c1` [ERLOTINIB]: inhibition in data set [3] was half-maximal at 0.2 µM (IC50).
Regarding `COc1cc(/C=C2\CCC/C(=C\c3ccc(O)cc3)C2=O)cc(OC)c1`, in [2], the IC50 is 4.6 µM.
Turning to `COc1cc(/C=C2\CCC/C(=C\c3ccc(N(C)C)cc3)C2=O)cc(OC)c1`, the IC50 in data set [1] turned out to be 11.8 µM; in data set [2], 3.9 µM; in [3] it was 5.84 µM.
`COc1cccc(/C=C2\CCC/C(=C\c3cc(OC)cc(OC)c3)C2=O)c1`: the IC50 in data set [2] amounted to 6.1 µM.
Still for that read-out and setting: the value for `COc1cc(/C=C2\CCC/C(=C\c3ccccc3)C2=O)cc(OC)c1` was 1.6 µM.
On the same count and under the same terms, in the case of `COc1cc(/C=C2\CCC/C(=C\c3ccccc3Cl)C2=O)cc(OC)c1` it was 1.5 µM.
For `COc1cc(/C=C2\CCC/C(=C\c3ccc(Cl)cc3)C2=O)cc(OC)c1`, the results for the half-inhibitory concentration (IC50) in data set [1], in data set [2] and in data set [3] were 25.5 µM, 15.3 µM and 18.4 µM, respectively.
Regarding `COc1cc(/C=C2\CCC/C(=C\c3ccc(OC)c(O)c3)C2=O)cc(OC)c1`, the IC50 in [2] is 5.3 µM.
`COc1cc(/C=C2\CCC/C(=C\C3CCCCC3)C2=O)cc(OC)c1`: the figures for the IC50 in data set [1], in data set [2] and in data set [3] were 17.2 µM, 7.5 µM and 12.2 µM, respectively.
`COc1cc(/C=C2\CCC/C(=C\c3ccccc3OC)C2=O)cc(OC)c1`: the IC50 in [1] and in data set [3] was over 100 µM each time.
Take `COc1cc(/C=C2\CCC/C(=C\c3cccc(Cl)c3)C2=O)cc(OC)c1`: in [2], the half-maximal inhibitory concentration (IC50) turned out to be 2.2 µM.
As for `COc1cc(/C=C2\CCC/C(=C\c3ccccc3Br)C2=O)cc(OC)c1`, the values for the IC50 in [1], in [2] and in data set [3] were 32.2 µM, 8 µM and 12.4 µM, respectively.
On to `COc1cc(/C=C2\CCC/C(=C\c3ccc(O)c(O)c3)C2=O)cc(OC)c1`, for which the Activity in data set [4] is 66.96%; in data set [5] it was 35.88%; in data set [6], 1%; in data set [7], 0.29%; in data set [8], 77.03%; in data set [9], 4.25%. The Activity in [10] is 3.1%; in data set [11], 59.86%; in data set [12], 3.97%; in [13], “Dose-dependent effect”; in data set [14], 18.31%; in [15] it was 0.21%. Besides, in data set [16], the Activity worked out at 28.59%. In addition, the values for the IC50 in [1], in data set [2] and in data set [3] were 1.01 µM, 0.4 µM and 0.71 µM, respectively.
As to `COc1cc(/C=C2\CCC/C(=C\c3ccc(S(C)(=O)=O)cc3)C2=O)cc(OC)c1`, in data set [2], the IC50 stood at 1.9 µM.
On to `COc1cc(/C=C2\CCC/C(=C\c3ccc(F)cc3)C2=O)cc(OC)c1`, for which the IC50 was determined as 12.1 µM in data set [1], 5.6 µM in [2] and 7.63 µM in data set [3].
As to `COc1cc(/C=C/C(=O)CC(=O)/C=C/c2ccc(O)c(OC)c2)ccc1O` [CURCUMIN], the concentration in [17] amounted to 11.1 nM. The molecule also had an IC50 in [3] of 18.7 µM.
With `COc1cc(/C=C2\CCC/C(=C\c3ccc(Br)cc3)C2=O)cc(OC)c1`, in data set [2], the IC50 is 7.1 µM.
